Experiment [1] deals with 97 oncogenic and related kinases. The experiment in a line: Commercial kinome screen. Format: binding.
Experiment [2] has as its system eIF2α-S51 A/A and S/S MEFs. Nature of the experiment: Viability. The experiment is classed as cell-based, Murine. The settings on record: Mus musculus, 72 h.
The next experiment deals with Atf4−/− and WT MEFs. The experiment in a line: Viability. Format: cell-based, Murine. The note with it: Mus musculus, 72 h, read-out: IC50, viability, Atf4−/− MEFs, 72 hour.
Another experiment addresses DDX39A (Homo sapiens, UniProt O00148). Nature of the experiment: Malachite green ATP hydrolysis counter-screen, DDX39A. The experiment is classed as biochemical. (In general: Counterscreens check selectivity or assay interference.)
The target in a further experiment is eIF4A1 (Homo sapiens, UniProt P60842). Nature of the experiment: Isothermal titration calorimetry. Format: binding. The procedure, abridged: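 eIF4A dialysed 12 h against 20 mM MES-KOH pH 6.0, 10 mM potassium acetate, 2.5 mM MgCl2, 1% glycerol, 1 mM DTT. Protein was matched to 2% DMSO, degassed and placed in the cell. 12–20 injections of 0.2 mM test compound in the same buffer, every 200 s over 3000 s. Peaks integrated to 75 s post-injection and fit to an independent binding model. Replicates run at 25 and 10 µM eIF4A.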
Chain of eIF4A1 (P60842 whole entry): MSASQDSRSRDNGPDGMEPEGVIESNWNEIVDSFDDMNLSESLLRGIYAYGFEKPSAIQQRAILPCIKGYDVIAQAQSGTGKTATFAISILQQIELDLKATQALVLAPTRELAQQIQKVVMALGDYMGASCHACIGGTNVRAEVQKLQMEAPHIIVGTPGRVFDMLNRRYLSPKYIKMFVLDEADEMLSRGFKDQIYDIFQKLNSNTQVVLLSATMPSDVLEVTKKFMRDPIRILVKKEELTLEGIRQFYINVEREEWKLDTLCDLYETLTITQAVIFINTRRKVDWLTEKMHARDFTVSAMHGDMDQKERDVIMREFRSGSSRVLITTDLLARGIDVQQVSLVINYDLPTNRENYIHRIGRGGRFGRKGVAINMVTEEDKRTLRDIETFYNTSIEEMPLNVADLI
A general note: In ITC the heat of successive injections is recorded.

Experiment [3] deals with primary chronic lymphocytic leukemia (CLL) cells. Nature of the experiment: OPP labeling in primary CLL patient cells. The experiment is classed as cell-based.
A further experiment has as its system HEK-293 cells. The experiment in a line: Dual-luciferase reporter assay. Format: cell-based. The settings on record: eight-hour treatment. The method in brief:
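HEK-293 cells (7 × 10^5) transfected with 400 ng of a dual-luciferase plasmid using Lipofectamine 3000. Treated 36 h after transfection for 8 h, then lysed with a dual-luciferase kit and read in triplicate. Luciferase units normalized to DMSO-treated cells; mean ± SEM, n=3.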
On the technique in general: In a reporter assay the amount or activity of a reporter protein is the signal.

Like-named read-outs stand apart in the source and are kept apart here.

Chain of DDX39A (O00148 whole entry, species assumed): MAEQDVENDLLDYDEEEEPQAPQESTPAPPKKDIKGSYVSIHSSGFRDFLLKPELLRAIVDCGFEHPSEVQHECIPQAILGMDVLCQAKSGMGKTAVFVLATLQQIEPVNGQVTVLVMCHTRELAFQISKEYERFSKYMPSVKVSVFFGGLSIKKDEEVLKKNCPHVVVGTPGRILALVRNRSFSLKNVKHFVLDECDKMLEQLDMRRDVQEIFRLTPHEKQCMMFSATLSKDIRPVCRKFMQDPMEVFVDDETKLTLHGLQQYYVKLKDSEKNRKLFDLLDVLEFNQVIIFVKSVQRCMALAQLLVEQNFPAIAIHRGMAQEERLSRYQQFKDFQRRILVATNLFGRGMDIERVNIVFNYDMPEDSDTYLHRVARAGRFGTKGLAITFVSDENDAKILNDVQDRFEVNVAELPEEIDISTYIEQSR

For orientation: Kd means the free concentration of one partner at which half of the binding sites on the other are occupied at equilibrium, for simple one-to-one binding. Higher therefore signals lower affinity. For `C=C1C[C@H](O)[C@H](Br)C(C)(C)[C@@]12CCC(C)=C(Cl)C2` [elatol], the “activity against 97 oncogenic and related kinases” value in experiment [1] was “no activity”. Moreover, the IC50 in experiment [2] (read-out: IC50, viability, eIF2α-S51 A/A MEFs, 72 hour) was determined as 1.03 µM; in experiment [2] (read-out: IC50, viability, eIF2α-S51 S/S MEFs, 72 hour), 1.4 µM; in the experiment on Atf4−/− and WT MEFs, 2.79 µM. Moreover, the “activity against ATP hydrolysis by DDX39A” value on DDX39A is “no activity”. The molecule also showed a Kd on eIF4A1 of 1.98 ± 0.31 µM. Besides, the “protein translation measured by OPP labeling” value in experiment [3] (primary CLL cells stimulated with anti IgM) is reported as “significantly reduced protein translation”. Moreover, the OPP labeling entry in experiment [3] (unstimulated primary CLL cells, or non-malignant T-cells) was “did not significantly inhibit OPP labeling”. Further, the “cap-dependent versus IRES driven luciferase expression” value with HEK-293 cells was “down-regulated cap-dependent protein translation more strongly than cap-independent IRES driven expression”.

The record behind these values is article PMC6500731 (Clinical cancer research : an official journal of the …, 2018).
